Some results are limits rather than exact numbers.

The target of test [1] is T1, Muscarinic acetylcholine receptor M2 (Rattus norvegicus) (UniProt P10980).
T1 sequence (whole entry): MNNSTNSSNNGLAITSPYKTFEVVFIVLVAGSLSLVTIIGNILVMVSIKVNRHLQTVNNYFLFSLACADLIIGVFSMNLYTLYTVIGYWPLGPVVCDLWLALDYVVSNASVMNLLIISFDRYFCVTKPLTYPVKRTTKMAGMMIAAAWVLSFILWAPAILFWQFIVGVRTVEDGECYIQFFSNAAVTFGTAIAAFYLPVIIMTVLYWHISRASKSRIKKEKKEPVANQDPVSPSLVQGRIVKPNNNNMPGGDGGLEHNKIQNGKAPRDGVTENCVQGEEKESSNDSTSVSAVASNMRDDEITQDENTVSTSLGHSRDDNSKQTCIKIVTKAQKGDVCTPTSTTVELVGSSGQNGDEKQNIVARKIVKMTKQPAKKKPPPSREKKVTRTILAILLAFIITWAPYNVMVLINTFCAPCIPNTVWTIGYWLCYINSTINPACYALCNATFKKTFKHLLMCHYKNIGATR

The target in test [2] is T2, Muscarinic acetylcholine receptor M1 (Rattus norvegicus) (UniProt P08482).
T2 sequence (whole entry): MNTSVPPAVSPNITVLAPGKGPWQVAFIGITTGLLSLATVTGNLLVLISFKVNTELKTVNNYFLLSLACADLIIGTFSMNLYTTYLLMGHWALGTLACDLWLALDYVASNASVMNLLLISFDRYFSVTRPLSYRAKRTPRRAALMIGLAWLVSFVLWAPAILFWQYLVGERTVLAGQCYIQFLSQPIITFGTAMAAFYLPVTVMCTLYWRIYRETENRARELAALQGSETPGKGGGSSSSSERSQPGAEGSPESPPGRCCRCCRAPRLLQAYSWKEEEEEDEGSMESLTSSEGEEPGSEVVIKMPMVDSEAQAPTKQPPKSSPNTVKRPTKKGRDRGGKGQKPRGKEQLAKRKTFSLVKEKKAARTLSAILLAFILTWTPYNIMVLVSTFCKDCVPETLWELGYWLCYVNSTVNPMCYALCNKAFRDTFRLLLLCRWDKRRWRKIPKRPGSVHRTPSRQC

The species entered for test [3] is Rattus norvegicus. Description: Determined for Functional efficacy compared to 1 uM muscarine in superior cervical ganglion. In short, it runs like this:
(§1)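 Potentials were recorded by grease-gap between the ganglion body and the internal carotid nerve. Semicumulative concentration–response curves used 1-min agonist superfusions every 10 min. Potency is given as −log EC50 (M). Efficacy is the ratio to the maximum response to 1 µM (±)-muscarine chloride.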

For test [4], the species on record is Rattus norvegicus. The experiment in a line: (§2) Determined for potency (muscarinic agonistic activity) expressed in superior cervical ganglion in vitro. Format: functional. Conditions: for EC50: Rattus norvegicus, Superior cervical ganglion. In short, it runs like this: as §1
The target of test [5] is T2, Muscarinic acetylcholine receptor M1 (Rattus norvegicus). The source holds these as a separate data set.
Test [6] concerns the target T1, Muscarinic acetylcholine receptor M2 (Rattus norvegicus). This is another data set of the same source.
For test [7], the species on record is Cavia porcellus. Description: (§3) Determined for potency (muscarinic agonistic activity) expressed in guinea pig ileum in vitro. Format: functional. A digest of the protocol:
(§4)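 Agonist-evoked contractions were recorded and concentration–response curves built. EC50 is the concentration giving 50% of that tissue's own maximum, reported as −log EC50 (M).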

For test [8], the species on record is Cavia porcellus. The experiment in a line: Functional efficacy compared to 1 uM muscarine and the maximum response to carbachol in guinea pig ileum. A digest of the protocol: as §4
For test [9], the species on record is Cavia porcellus. Description: Functional efficacy compared to 1 uM muscarine and the maximum response to carbachol in guinea pig isolated atria.
Test [10] is filed under the species Cavia porcellus. Described as §3. The conditions noted are these: read-out: Log EC50 (converted).
The species named for test [11] is Cavia porcellus. Description: (§5) Determined for potency (muscarinic agonistic activity) expressed in guinea pig isolated atria in vitro. Conditions: read-out: Log EC50 (converted).
The species named for test [12] is Cavia porcellus. The description is as §5. The class given is functional.
Test [13] in a line: as §2. The class given is functional, tissue-based, Rattus norvegicus. A digest of the protocol:
as §1

Turning to `CC1OCC2(CN3CCC2CC3)O1` (centres undefined) [listing 1 of 2 here], the values for the K app in [1] and in test [2] were 13 µM and 6.8 µM, respectively.

`C[C@@H]1O[C@H](C[N+](C)(C)C)C[C@H]1O` [MUSCARINE] gave an FE in the test listed under Rattus norvegicus [3] of 1.1. Moreover, the midpoint of the response in the test filed under Rattus norvegicus [4], the EC50, lay at 0.17 µM. Besides, the results for the K app in test [5] and in test [6] were 28 µM and 2.3 µM, respectively.

Consider `CC1OCC2(CN3CCC2CC3)O1` (single isomer, unassigned) [listing 1 of 2 here], for which the “Log EC50” value in the test filed under Rattus norvegicus [4] is listed as under -4. Moreover, the EC50 (in general, the concentration giving half of the maximal effect) in the test filed under Cavia porcellus [7] was over 316 µM.

On to `C[C@@H]1OCC2(CN3CCC2CC3)O1` (stereo in doubt; 1A1) [listing 1 of 2 here], for which, in the test listed under Rattus norvegicus [4], the “Log EC50” value is listed as under -4.

Turning to `C[C@H]1OCC2(CN3CCC2CC3)O1` (stereo in doubt; 1B1), the FE in the test filed under Cavia porcellus [8], in the test listed under Cavia porcellus [9] and in the test filed under Rattus norvegicus [3] was 0.8 in each case. Further, the EC50 in the test listed under Cavia porcellus [10] is 2.19 µM; in the test listed under Cavia porcellus [11] it was 14.8 µM. Also, the “Log EC50” value in the test listed under Rattus norvegicus [4] is recorded as -5.25. Also, the results for the K app in [5] and in test [6] were 2.7 µM and 2.2 µM, respectively.

`C[C@@H]1OCC2(CN3CCC2CC3)O1.C[C@H]1OCC2(CN3CCC2CC3)O1` (some centres undefined) [listing 1 of 2 here]: the results for the FE in the test listed under Cavia porcellus [8], in the test listed under Cavia porcellus [9] and in the test filed under Rattus norvegicus [3] were 0.8, 0.8 and 0.7, respectively. Also, the figures for the EC50 in the test listed under Cavia porcellus [10], in the test listed under Cavia porcellus [11] and in the test listed under Rattus norvegicus [4] were 3.31 µM, 21.9 µM and 5.75 µM, respectively.

As for `CC1OCC2(CN3CCC2CC3)O1` (single isomer, unassigned) [listing 2 of 2 here], the values for the K app in test [5] and in test [6] were 66 µM and 92 µM, respectively.

As for `C[C@@H]1OCC2(CN3CCC2CC3)O1` (stereo in doubt; 1B2) [listing 1 of 2 here], the K app was 4.1 µM in test [5] and 8.5 µM in test [6].

On to `CC1OCC2(CN3CCC2CC3)O1` (centres undefined) [listing 2 of 2 here], for which the FE in the test filed under Cavia porcellus [8] stood at 0.8; in the test listed under Cavia porcellus [9], 0.8; in the test listed under Rattus norvegicus [3], 0.7. The EC50 in the test listed under Cavia porcellus [12] is 83.2 µM; in the test listed under Cavia porcellus [7], 6.31 µM. For the same compound, the “Log EC50” value in test [13] is given as -4.83.

Consider `C[C@@H]1OCC2(CN3CCC2CC3)O1` (stereo in doubt; 1B2) [listing 2 of 2 here], for which the results for the FE in the test filed under Cavia porcellus [8], in the test filed under Cavia porcellus [9] and in the test listed under Rattus norvegicus [3] were 0.7, 0.2 and 0.7, respectively. The values for the EC50 in the test filed under Cavia porcellus [10] and in the test listed under Cavia porcellus [11] were 20 µM and 100 µM, respectively. Also, in the test listed under Rattus norvegicus [4], the “Log EC50” value is reported as -4.56.

`C[C@@H]1OCC2(CN3CCC2CC3)O1` (stereo in doubt; 1A1) [listing 2 of 2 here]: the K app worked out at 55 µM in test [5] and 64 µM in test [6].

With `C[C@@H]1OCC2(CN3CCC2CC3)O1.C[C@H]1OCC2(CN3CCC2CC3)O1` (some centres undefined) [listing 2 of 2 here], the results for the K app in [5] and in test [6] were 5.9 µM and 8.4 µM, respectively.

Turning to `C[N+](C)(C)CCOC(N)=O.[Cl-]` [CARBACHOL], the FE in the test filed under Cavia porcellus [8] and in the test listed under Cavia porcellus [9] was 1 each time. Moreover, the EC50 in the test listed under Cavia porcellus [10] was 0.102 µM; in the test filed under Cavia porcellus [11] it was 0.209 µM. The K app in test [5] was determined as 45 µM; in test [6] it was 1.9 µM.
